Source: ChEMBL document CHEMBL4732181, “Pyrazolo[3,4-d]pyrimidine-based dual EGFR T790M/HER2 inhibitors: Design, synthesis, structure-activity relationship and biological activity as potential antitumor and anticonvulsant agents” (Eur J Med Chem, 2021)

Legend:
Mus musculus [1] = assay: Anticonvulsant activity against mouse model of LiCa/pilocarpine-induced status epilepticus assessed as power pV2 at 20 mg/kg, po for 10 days by EEG method relative to control; assay type: functional; conditions: time 10 day
Summary of the method: (§1)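 Male mice (20-30 g), five per group, dosed orally once daily for 10 days. Status epilepticus was then induced with LiCa (3 mEq/kg i.p.), atropine sulfate (1 mg/kg i.p.) 30 min before pilocarpine, and pilocarpine HCl (300 mg/kg i.p.) 2 h after LiCa. Normal controls received oral distilled water. Comparators were untreated SE, phenytoin and lamotrigine. One-way ANOVA with Tukey post-hoc; mean ± SD.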

Mus musculus [2] = assay: Anticonvulsant activity against mouse model of LiCa/pilocarpine-induced status epilepticus assessed as MDA level in brain at 20 mg/kg, po for 10 days by calorimetric method relative to control; assay type: functional; conditions: time 10 day; summary of the method: as §1
Mus musculus [3] = assay: Anticonvulsant activity against mouse model of LiCa/pilocarpine-induced status epilepticus assessed as total power density at 20 mg/kg, po for 10 days by EEG method relative to control; assay type: functional; conditions: time 10 day; summary of the method: as §1
Mus musculus [4] = assay: Anticonvulsant activity against mouse model of LiCa/pilocarpine-induced status epilepticus assessed as spectral edge frequency at 20 mg/kg, po for 10 days by EEG method relative to control; assay type: functional; conditions: time 10 day; summary of the method: as §1
Mus musculus [5] = assay: Anticonvulsant activity against mouse model of LiCa/pilocarpine-induced status epilepticus assessed as delta at 20 mg/kg, po for 10 days by EEG method relative to control; assay type: functional; conditions: time 10 day; summary of the method: as §1
Mus musculus [6] = assay: Anticonvulsant activity against mouse model of LiCa/pilocarpine-induced status epilepticus assessed as amplitude at 20 mg/kg, po for 10 days by EEG method relative to control; assay type: functional; conditions: time 10 day; summary of the method: as §1
Mus musculus [7] = assay: Anticonvulsant activity against mouse model of LiCa/pilocarpine-induced status epilepticus assessed as GABA level in brain at 20 mg/kg, po for 10 days by ELISA relative to control; assay type: functional; conditions: time 10 day; summary of the method: as §1
Mus musculus [8] = assay: Anticonvulsant activity against mouse model of LiCa/pilocarpine-induced status epilepticus assessed as total power at 20 mg/kg, po for 10 days by EEG method relative to control; assay type: functional; conditions: time 10 day; summary of the method: as §1
Mus musculus [9] = assay: Anticonvulsant activity against mouse model of LiCa/pilocarpine-induced status epilepticus assessed as alpha at 20 mg/kg, po for 10 days by EEG method relative to control; assay type: functional; conditions: time 10 day; summary of the method: as §1
WI-38 = assay: Cytotoxicity against human WI-38 cells assessed as reduction in cell viability after 48 hrs by MTT assay; assay type: cell-based; conditions: WI-38, 48 h
Summary of the method: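 Cells from ATCC grown in DMEM with 10% FBS, insulin and 1% penicillin-streptomycin. Plated at 1.2-1.8 × 10,000 cells/well for 24 h, then exposed to compounds in DMSO vehicle for 48 h. MTT 0.5 mg/ml added for 2 h; absorbance read at 570 nm. Experiments run in triplicate.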

Mus musculus [10] = assay: Anticonvulsant activity against mouse model of LiCa/pilocarpine-induced status epilepticus assessed as GSH level in brain at 20 mg/kg, po for 10 days by calorimetric method relative to control; assay type: functional; conditions: time 10 day; summary of the method: as §1
Mus musculus [11] = assay: Anticonvulsant activity against mouse model of LiCa/pilocarpine-induced status epilepticus assessed as amplitude density at 20 mg/kg, po for 10 days by EEG method relative to control; assay type: functional; conditions: time 10 day; summary of the method: as §1
Mus musculus [12] = assay: Anticonvulsant activity against mouse model of LiCa/pilocarpine-induced status epilepticus assessed as mean power frequency at 20 mg/kg, po for 10 days by EEG method relative to control; assay type: functional; conditions: time 10 day; summary of the method: as §1
Mus musculus [13] = assay: Anticonvulsant activity against mouse model of LiCa/pilocarpine-induced status epilepticus assessed as theta at 20 mg/kg, po for 10 days by EEG method relative to control; assay type: functional; conditions: time 10 day; summary of the method: as §1
Mus musculus [14] = assay: Anticonvulsant activity against mouse model of LiCa/pilocarpine-induced status epilepticus assessed as Glutamate level in brain at 20 mg/kg, po for 10 days by ELISA relative to control; assay type: functional; conditions: time 10 day; summary of the method: as §1

Row | Structure (SMILES) | Activity (Mus musculus [1]) [%] | Activity (Mus musculus [2]) [%] | Activity (Mus musculus [3]) [%] | Activity (Mus musculus [4]) [%] | Activity (Mus musculus [5]) [%] | Activity (Mus musculus [6]) [%] | Activity (Mus musculus [7]) [%] | Activity (Mus musculus [8]) [%] | Activity (Mus musculus [9]) [%] | IC50 (WI-38) [nM] | Activity (Mus musculus [10]) [%] | Activity (Mus musculus [11]) [%] | Activity (Mus musculus [12]) [%] | Activity (Mus musculus [13]) [%] | Activity (Mus musculus [14]) [%]
1 | COc1ccc(/C=C2\N=C(c3ccc(Cl)cc3)N(C(=O)c3nc4c(c(C)nn4-c4ccccc4)c(=O)[nH]3)NC2=O)cc1 | 190.77 | -67.54 | 245.46 | -22.51 | 330.62 | 71.11 | 87.03 | 14.87 | -4.74 | 25 | 150.97 | 46.81 | -40.42 | 20.25 | -66.54
2 | Cc1nn(-c2ccccc2)c2nc(CC(=O)N3NC(=O)/C(=C\c4ccc(Cl)cc4)N=C3c3ccccc3)[nH]c(=O)c12 | 204.36 | -74.39 | 248.78 | -28.09 | 327.42 | 82.67 | 80.61 | 23.03 | 0.12 | 111 | 170 | 63.22 | -44.11 | 20.33 | -76.98
3 | COc1ccc(/C=C2/N=C(c3ccc(C)cc3)N(C(=O)Cc3nc4c(c(C)nn4-c4ccccc4)c(=O)[nH]3)NC2=O)cc1 | 218.96 | -69.49 | 264.63 | -26.44 | 362.78 | 80.44 | 71.88 | 33.82 | 0.71 | 18.6 | 50.67 | 82.98 | -33 | 27.12 | -50.42
4 | Cc1nn(-c2ccccc2)c2nc(CC(=O)N3NC(=O)/C(=C\c4ccc(Cl)cc4)N=C3c3ccc(Cl)cc3)[nH]c(=O)c12 | 126.51 | -60.61 | 181.99 | -13.39 | 239.87 | 45.78 | 82.22 | 0.58 | 35.86 | 12.9 | 146.06 | 69.3 | -25.05 | 54.18 | -58.56
5 | Cc1ccc(C2=N/C(=C/c3ccccc3)C(=O)NN2C(=O)Cc2nc3c(c(C)nn3-c3ccccc3)c(=O)[nH]2)cc1 | 243.46 | -69.74 | 302.31 | -29 | 366.41 | 90.67 | 91.22 | 23.32 | -5.99 | 85.6 | 188.85 | 110.33 | -46.23 | 11.83 | -82.89
6 | Cc1nn(-c2ccccc2)c2nc(C(=O)N3NC(=O)/C(=C/c4ccccc4)N=C3c3ccc(Cl)cc3)[nH]c(=O)c12 | 133.56 | -55.28 | 200.5 | -13.59 | 254.07 | 54.67 | 89.37 | 10.2 | 27.21 | 55 | 80.37 | 76.29 | -22.83 | 16.08 | -39.91
7 | Cc1nn(-c2ccccc2)c2nc(CC(=O)N3NC(=O)/C(=C\c4ccccc4)N=C3c3ccc(Cl)cc3)[nH]c(=O)c12 | 117.95 | -46.88 | 175.43 | -17.33 | 264.98 | 55.11 | 40.05 | 0.29 | 34.85 | 80.2 | 191.86 | 68.09 | -28.52 | 34.99 | -45.51
8 | COc1ccc(/C=C2/N=C(c3ccccc3)N(C(=O)Cc3nc4c(c(C)nn4-c4ccccc4)c(=O)[nH]3)NC2=O)cc1 | 167.62 | -66.91 | 215.63 | -21.87 | 266.63 | 66.22 | 104.31 | 16.62 | 2.55 | 17.2 | 136.46 | 47.72 | -39.36 | 24.43 | -75.98
9 | Cc1ccc(C2=N/C(=C\c3ccccc3)C(=O)NN2C(=O)c2nc3c(c(C)nn3-c3ccccc3)c(=O)[nH]2)cc1 | 143.79 | -66.18 | 210.16 | -22.26 | 241.85 | 62.22 | 59.73 | 15.45 | 9.13 | 24.5 | 173.91 | 36.17 | -37.93 | 32.01 | -72.91
10 | COc1ccc(/C=C2\N=C(c3ccc(C)cc3)N(C(=O)c3nc4c(c(C)nn4-c4ccccc4)c(=O)[nH]3)NC2=O)cc1 | 198.49 | -46.76 | 222.48 | -18.75 | 295.04 | 79.11 | 79.64 | 18.66 | 4.98 | 36.8 | 98.02 | 56.84 | -32.59 | 32.29 | -67.77
11 | O=C1NC(=O)C(c2ccccc2)(c2ccccc2)N1 [PHENYTOIN] | 332.89 | -56.88 | 381.63 | -38.74 | 485.9 | 158.67 | 92.87 | 51.6 | -14.82 | – | 156.39 | 175.08 | -58.54 | 19.76 | -81.35
12 | Cc1nn(-c2ccccc2)c2nc(C(=O)N3NC(=O)/C(=C/c4ccccc4)N=C3c3ccccc3)[nH]c(=O)c12 | 138.76 | -72.13 | 229.32 | -16.31 | 314.32 | 67.11 | 61.71 | 13.12 | 12.39 | 49.5 | 154.11 | 78.42 | -30.24 | 28.9 | -58.33
13 | Cc1nn(-c2ccccc2)c2nc(C(=O)N3NC(=O)/C(=C/c4ccc(Cl)cc4)N=C3c3ccc(Cl)cc3)[nH]c(=O)c12 | 225.84 | -63.24 | 233.86 | -21.45 | 313.77 | 89.78 | 74.49 | 37.32 | 4.62 | 19.3 | 144.08 | 54.1 | -37.61 | 41.15 | -57.79
14 | COc1ccc(/C=C2\N=C(c3ccccc3)N(C(=O)c3nc4c(c(C)nn4-c4ccccc4)c(=O)[nH]3)NC2=O)cc1 | 230.03 | -54.04 | 265.27 | -25.28 | 368.94 | 99.56 | 68.66 | 30.61 | -5.51 | 97.7 | 141.33 | 88.15 | -48.49 | 29.32 | -76.21
